Source: ChEMBL document CHEMBL4406829, “Synthesis and in vitro evaluation of piperazinyl-ureido sulfamates as steroid sulfatase inhibitors” (Eur J Med Chem, 2019)

Legend:
[1] = molecular target: T1, Steryl-sulfatase (Homo sapiens) (UniProt P08842); assay: Inhibition of steroid sulfatase in human JEG3 cell lysates assessed as residual activity at 10 uM using [3H] E1S as substrate after 1 hr by scintillation spectrometry analysis relative to control; values are per cent of control; settings: Lysate
T1 sequence (whole entry): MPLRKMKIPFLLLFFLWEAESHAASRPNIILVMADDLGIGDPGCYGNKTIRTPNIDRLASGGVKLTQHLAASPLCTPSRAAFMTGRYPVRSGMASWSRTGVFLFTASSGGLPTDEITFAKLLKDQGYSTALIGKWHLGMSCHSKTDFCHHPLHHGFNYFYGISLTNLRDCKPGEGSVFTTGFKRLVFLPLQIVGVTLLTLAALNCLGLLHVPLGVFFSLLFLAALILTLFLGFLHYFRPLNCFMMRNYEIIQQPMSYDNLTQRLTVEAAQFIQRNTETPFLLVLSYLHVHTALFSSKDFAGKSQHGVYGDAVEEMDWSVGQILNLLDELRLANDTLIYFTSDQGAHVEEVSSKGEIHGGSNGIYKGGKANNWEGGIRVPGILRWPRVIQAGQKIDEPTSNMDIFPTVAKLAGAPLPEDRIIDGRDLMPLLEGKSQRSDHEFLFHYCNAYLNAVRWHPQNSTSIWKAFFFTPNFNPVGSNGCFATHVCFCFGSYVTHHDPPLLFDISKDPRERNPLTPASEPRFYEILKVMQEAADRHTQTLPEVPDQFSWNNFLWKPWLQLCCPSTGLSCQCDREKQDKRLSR

Steryl-sulfatase = molecular target: T2, Steryl-sulfatase (Homo sapiens, UniProt P08842); assay: Inhibition of steroid sulfatase in human JEG3 cell using [3H] E1S as substrate after 1 hr by scintillation spectrometry analysis
T2 sequence (P08842 whole entry): T1 sequence (whole entry)
Summary of the method: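 JEG-3 (human placental choriocarcinoma) lysate at 125 μg protein/mL incubated 1 h with inhibitor (0.001–10 μM) and [3H]E1S adjusted to 20 μM with unlabelled E1S. Estrone product was extracted with toluene, and [14C]E1 was used to correct for losses. Read-out was 3H/14C scintillation counting. IC50 from activity with and without inhibitor; mean ± S.D., n = 3.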

CCCCCCCCN1CCN(C(=O)Nc2ccc(OS(N)(=O)=O)c(Cl)c2)CC1
residual activity [1]: 13.9%
IC50 (Steryl-sulfatase): 18.9 nM

CCCCCCCCN1CCN(C(=O)Nc2ccc(OS(N)(=O)=O)cc2Cl)CC1
residual activity [1]: 71.6%

NS(=O)(=O)Oc1ccc(NC(=O)N2CCN(c3ccc(F)cc3)CC2)cc1
residual activity [1]: 93.5%

NS(=O)(=O)Oc1ccc(NC(=O)N2CCN(c3nccc(-c4cccc(C(F)(F)F)c4)n3)CC2)cc1
residual activity [1]: 44.3%

COc1ccc(-c2ccnc(N3CCN(C(=O)Nc4ccc(OS(N)(=O)=O)cc4)CC3)n2)cc1OC
residual activity [1]: 60.7%

Cc1cccc(N2CCN(C(=O)Nc3ccc(OS(N)(=O)=O)cc3)CC2)c1C
residual activity [1]: 5.9%
IC50 (Steryl-sulfatase): 66 nM

COc1ccc(-c2ccnc(N3CCN(C(=O)Nc4ccc(OS(N)(=O)=O)cc4)CC3)n2)cc1
residual activity [1]: 7.9%

NS(=O)(=O)Oc1ccc(NC(=O)N2CCN(c3ccc(Cl)cc3)CC2)cc1Cl
residual activity [1]: 110%

CCCCCCCCCCN1CCN(C(=O)Nc2ccc(OS(N)(=O)=O)cc2F)CC1
residual activity [1]: 7.8%

COc1cc(-c2ccnc(N3CCN(C(=O)Nc4ccc(OS(N)(=O)=O)cc4)CC3)n2)cc(OC)c1OC
residual activity [1]: 19%

Cc1cccc(N2CCN(C(=O)Nc3ccc(OS(N)(=O)=O)cc3F)CC2)c1C
residual activity [1]: 109%

NS(=O)(=O)Oc1ccc(NC(=O)N2CCN(c3ccc(Cl)cc3)CC2)cc1
residual activity [1]: 14.9%
IC50 (Steryl-sulfatase): 94 nM

CCCCCCCCCCN1CCN(C(=O)Nc2ccc(OS(N)(=O)=O)cc2Cl)CC1
residual activity [1]: 102%

Cc1cccc(N2CCN(C(=O)Nc3ccc(OS(N)(=O)=O)c(Cl)c3)CC2)c1C
residual activity [1]: 15.1%
IC50 (Steryl-sulfatase): 17 nM

Cc1cccc(N2CCN(C(=O)Nc3ccc(OS(N)(=O)=O)cc3)CC2)c1
residual activity [1]: 10.4%

NS(=O)(=O)Oc1ccc(NC(=O)N2CCN(Cc3ccccc3)CC2)cc1
residual activity [1]: 18.7%

CCCCCCCN1CCN(C(=O)Nc2ccc(OS(N)(=O)=O)cc2)CC1
residual activity [1]: 27.7%
IC50 (Steryl-sulfatase): 1690 nM

NS(=O)(=O)Oc1ccc(NC(=O)N2CCN(c3ccccc3)CC2)cc1
residual activity [1]: 16.9%

COc1cccc(N2CCN(C(=O)Nc3ccc(OS(N)(=O)=O)cc3)CC2)c1
residual activity [1]: 26.3%

NS(=O)(=O)Oc1ccc(NC(=O)N2CCN(Cc3cc4ccccc4o3)CC2)cc1
residual activity [1]: 20.2%

NS(=O)(=O)Oc1ccc(NC(=O)N2CCN(c3nccc(-c4ccccc4)n3)CC2)cc1
residual activity [1]: 65.9%

CCCCCCCCN1CCN(C(=O)Nc2ccc(OS(N)(=O)=O)cc2)CC1
residual activity [1]: 12.4%
IC50 (Steryl-sulfatase): 43.7 nM

CCCCCCCCN1CCN(C(=O)Nc2ccc(OS(N)(=O)=O)cc2F)CC1
residual activity [1]: 29.6%

NS(=O)(=O)Oc1ccc(NC(=O)N2CCN(c3ccc(Cl)cc3)CC2)cc1F
residual activity [1]: 7.1%
IC50 (Steryl-sulfatase): 5.1 nM

COc1ccc(N2CCN(C(=O)Nc3ccc(OS(N)(=O)=O)cc3)CC2)cc1
residual activity [1]: 37%

NS(=O)(=O)Oc1ccc(NC(=O)N2CCN(c3nccc(-c4cc5ccccc5o4)n3)CC2)cc1
residual activity [1]: 4.7%
IC50 (Steryl-sulfatase): 139 nM

CCCCCCCCN1CCN(C(=O)Nc2ccc(OS(N)(=O)=O)c(F)c2)CC1
residual activity [1]: 11.4%
IC50 (Steryl-sulfatase): 8.8 nM

Cc1ccccc1N1CCN(C(=O)Nc2ccc(OS(N)(=O)=O)cc2)CC1
residual activity [1]: 47.9%

NS(=O)(=O)Oc1ccc(NC(=O)N2CCN(c3nccc(-c4cccc(Br)c4)n3)CC2)cc1
residual activity [1]: 39.4%

CCCCCCCCCCN1CCN(C(=O)Nc2ccc(OS(N)(=O)=O)cc2)CC1
residual activity [1]: 3.5%
IC50 (Steryl-sulfatase): 33.2 nM

NS(=O)(=O)Oc1ccc(NC(=O)N2CCN(c3ccc(Cl)cc3)CC2)c(F)c1
residual activity [1]: 108%

NS(=O)(=O)Oc1ccc(NC(=O)N2CCN(c3ccc(Cl)c(Cl)c3)CC2)cc1
residual activity [1]: 23%
IC50 (Steryl-sulfatase): 1230 nM

CCCCCCCCCCN1CCN(C(=O)Nc2ccc(OS(N)(=O)=O)c(F)c2)CC1
residual activity [1]: 15.2%

Cc1cccc(-c2ccnc(N3CCN(C(=O)Nc4ccc(OS(N)(=O)=O)cc4)CC3)n2)c1
residual activity [1]: 26.7%

CCCCCCCCCCN1CCN(C(=O)Nc2ccc(OS(N)(=O)=O)c(Cl)c2)CC1
residual activity [1]: 25.4%
